Calls of active or inactive are those of the source. The calls are words filed in the database; no cut-off is given here.
Species on record: Mus musculus
Experiment: Effective dose in mouse PCA test
Type: functional
Conditions: not given
Summary of the method: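 Female CFW mice were passively sensitized with 50 µL of diluted homologous IgE-containing serum iv. Two days later compound was given po, 1 h before iv ovalbumin antigen plus Evans Blue dye. Mice were killed after 20 min, and each lesion area was scored as the product of two normal diameters.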

SMILES	ED50
CCCc1nc(C)c2c(C)nnc(O)n12	109 mg/kg
CCCc1nc(C)c2c(CC)nnc(O)n12	146 mg/kg
Cn1c(=O)c2nc[nH]c2n(C)c1=O.O [THEOPHYLLINE]	140 mg/kg
CCCc1nnc(O)n2c(CCC)nc(C)c12	114 mg/kg

Species on record: Homo sapiens
Experiment: Inhibitory activity against histamine release from antigen-challenged, sensitized human basophils
Type: functional
Conditions: Homo sapiens
Summary of the method: (§1)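 Histamine release was induced by antigen challenge of sensitized human basophils in vitro. Compounds were first screened at a single concentration. Those reducing release by more than 50% went on to concentration-response testing to estimate IC50. Values are given with standard error and number of experiments.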

SMILES	IC50
CCCc1nc(C)c2c(C)nnc(O)n12	14 µM
CCCc1nc(C)c2c(CC)nnc(O)n12	15.6 µM
Cn1c(=O)c2nc[nH]c2n(C)c1=O.O [THEOPHYLLINE]	335 µM
CCCc1nc(C)c2c(C)nn(CC(=O)O)c(=O)n12	> 48 µM
C=CCSc1nncc2c(C)nc(-c3ccccc3)n12	> 48 µM
CCOC(=O)/C(=C(\O)OCC)c1nncc2cncn12	> 48 µM
CCCc1nc(C)c2c(C)nn(C)c(=O)n12	> 48 µM
CCCc1nc(C)c2c(CC)nnc(SC)n12	> 48 µM
CC(C)c1ncn2c(O)nncc12	> 48 µM
CCCc1nnc(O)n2c(CCC)nc(C)c12	16 µM
CCOC(=O)CSc1nncc2cnc(C)n12	52 µM
CSc1nnc(-c2ccccc2)c2cncn12	> 48 µM
Cc1nc(-c2ccccc2)n2c(O)nncc12	> 48 µM
C=CCn1ncc2cncn2c1=O	> 48 µM
C=CCn1ncc2c(C)nc(Cc3ccccc3)n2c1=O	> 48 µM
C=CCSc1nncc2cnc(-c3ccccc3)n12	> 48 µM
O/C(=C/c1nncc2cncn12)c1ccccc1	38 µM
c1ccc(C(c2ccccc2)N2CCN(c3nncc4cncn34)CC2)cc1	> 48 µM
c1ccc(CNc2nncc3cncn23)cc1	> 48 µM
CCc1nnc(O)n2c(C(C)(C)C)nc(C)c12	26 µM
CC(C)CCSc1nncc2cncn12	9 µM
C=CCn1ncc2cnc(C)n2c1=O	> 48 µM
C=CCn1ncc2c(CCC)ncn2c1=O	> 48 µM
CCCc1nc(C)c2c(C(C)C)nnc(SC)n12	> 48 µM
Cc1nc(CC(C)(C)C)n2c(O)nncc12	> 48 µM

SMILES	IC50
CCCc1nc(C)c2c(-c3ccccc3)nnc(Nc3cc[nH]n3)n12	> 48 µM
CCOC(=O)CSc1nncc2c(C)ncn12	> 48 µM
CCCc1nc(C)c2cnn(CC)c(=O)n12	> 48 µM
CCCc1nc(C)c2c(C(C)C)nnc(S)n12	> 48 µM
CNc1nncc2cncn12	> 48 µM
Cc1ncn2c(Nc3cccnc3)nncc12	> 48 µM
C=CCSc1nncc2c(CC)ncn12	> 48 µM
C=CCSc1nncc2c(C)nc(C)n12	59 µM
Sc1nncc2cnc(-c3cccc(Cl)c3)n12	> 48 µM
CCCc1nc(C)c2cnnc(NCCN(C)C)n12	> 48 µM
COCc1ncc2cnnc(SC)n12	> 48 µM
CCc1nc(C)c2cnnc(O)n12	> 48 µM
O=C(CSc1nncc2cncn12)c1ccccc1	> 48 µM
CCCc1ncc2cnnc(O)n12	> 48 µM
Cc1nc(C)n2c(O)nncc12	> 48 µM
Sc1nncc2cncn12	> 48 µM
CCc1nnc(O)n2c(CC)nc(C)c12	24 µM
Cc1nc(C(C)C)n2c(O)nncc12	> 48 µM
CSc1nncc2c(C)ncn12	> 48 µM
CCc1nc(C)c2c(-c3ccccc3)nnc(O)n12	> 48 µM
CCCc1nc(C)c2cnn(CC(O)CO)c(=O)n12 (configuration not stated)	> 48 µM
CSc1nncc2c(C)nc(C(C)C)n12	> 48 µM
Cc1nnc(S)n2c(C)nc(C)c12	> 48 µM
CCCOc1ccccc1-c1ncc2cnnc(O)n12	> 48 µM
CCc1nnc(S)n2c(C(C)CC)nc(C)c12 (configuration not stated)	> 48 µM

SMILES	IC50
c1ncn2c(NC34CC5CC(CC(C5)C3)C4)nncc12	> 48 µM
C=CCn1ncc2cnc(COC)n2c1=O	> 48 µM
CCCc1nc(C)c2c(-c3ccccc3)nnc(SC)n12	> 48 µM
COc1ccc(-c2ncc3cnnc(O)n23)cc1	> 48 µM
c1ncn2c1C(NC1CCCC1)NN=C2NC1CCCC1 (configuration not stated)	> 48 µM
CCc1nnc(O)n2c(C(C)CC)nc(C)c12 (configuration not stated)	45 µM
CN(C)CCNc1nncc2cncn12	> 48 µM
C=CCSc1nncc2cnc(CCC)n12	> 48 µM
C=CCn1ncc2cnc(-c3ccc(OC)cc3)n2c1=O	> 48 µM
Cc1ncc2cnnc(O)n12	> 48 µM
CCCc1ncc2c(C)nnc(SC)n12	> 48 µM
C=CCn1ncc2cnc(Cc3ccccc3)n2c1=O	> 48 µM
C=CCn1nc(Br)c2c(Br)nc(CCC)n2c1=O	> 48 µM
c1ncn2c(NC3CCCC3)nncc12	> 48 µM
CCCc1nnc(O)n2c(C)nc(C)c12	> 48 µM
CSc1nnc(C)c2c(C)nc(C)n12	> 48 µM
CCOC(=O)/C=C/CSc1nncc2cncn12	> 48 µM
CCc1nc(C)c2cnnc(S)n12	> 48 µM
CCc1nc(C)c2c(-c3ccccc3)nnc(SC)n12	> 48 µM
CCO/C(O)=C\c1nncc2cncn12	> 48 µM
CCCCCCCCCCCCCCCCCc1ncc2cnnc(S)n12	> 48 µM
Cc1nc(C)n2c(=O)n(C)ncc12	> 48 µM
Cc1ncn2c(N(C)C)nncc12	> 48 µM
CCCc1nc(C)c2c(C)nn(CC(=O)OCC)c(=O)n12	> 48 µM
CCCc1ncc2c(C)nnc(O)n12	> 48 µM

SMILES	IC50
Oc1nncc2cnc(-c3ccccc3)n12	> 48 µM
COCc1nc(Br)c2cnnc(O)n12	> 48 µM
CCc1ncn2c(O)nncc12	> 48 µM
CCCc1nc(C)c2cnnc(O)n12	56.8 µM
CCCc1ncn2c(Nc3cc[nH]n3)nncc12	> 48 µM
CSc1nncc2c(C(C)C)ncn12	> 48 µM
Cc1nc(C(C)(C)C)n2c(O)nncc12	31 µM
COCc1nc(C)c2cnnc(S)n12	> 48 µM
CSc1nncc2c(C)nc(C)n12	> 48 µM
CCCc1nc(C)c2c(C)nn(Cc3ccccc3)c(=O)n12	> 48 µM
Cc1ncn2c(Nc3cccs3)nncc12	> 48 µM
COCc1ncc2cnnc(S)n12	> 48 µM
c1coc(CNc2nncc3cncn23)c1	> 48 µM
Oc1nncc2cncn12	> 48 µM
CCc1nc(C)c2cnn(CC)c(=O)n12	75.6 µM
CCCc1nc(C)c2c(C)nnc(SC)n12	> 48 µM
CCCc1nc(C)c2c(C3CC3)nnc(O)n12	> 48 µM
CSc1nnc(-c2ccccc2)c2c(C)nc(C(C)C)n12	> 48 µM
Cc1ncn2c(NCc3ccco3)nncc12	> 48 µM
CCCc1nc(C)c2cnn(CC3CC3)c(=O)n12	> 48 µM
c1ccc(-c2cn[nH]c2Nc2nncc3cncn23)cc1	10 µM
CCCc1nnc(S)n2c(CCC)nc(C)c12	> 48 µM
CCCc1nc(C)c2cnn(CC(=O)OCC)c(=O)n12	> 48 µM
CCCc1nc(C)n2c(O)nncc12	> 48 µM
CCCc1nc(C)c2cnnc(SC)n12	> 48 µM

SMILES	IC50
C=CCn1ncc2c(C)ncn2c1=O	> 48 µM
Cc1nc(C(C)C)n2c(S)nncc12	> 48 µM
CCCc1nc(C)c2c(C(C)C)nnc(O)n12	> 48 µM
C=CCn1ncc2c(CC)ncn2c1=S	> 48 µM
CCOC(=O)Cn1ncc2c(C)ncn2c1=O	> 48 µM
Sc1nncc2cnc(-c3ccccc3)n12	> 48 µM
CCOC(=O)Cn1ncc2cncn2c1=O	> 48 µM
COCc1nc(C)c2c(C)nnc(O)n12	> 48 µM
Cc1ncn2c(NN)nncc12	> 48 µM
CC(C)(C)c1ncc2cnnc(O)n12	> 48 µM
CCCc1nc(C)c2c(C)nn(CC(O)CO)c(=O)n12 (configuration not stated)	> 48 µM
CCCc1nc(C)c2cnnc(S)n12	10 µM
COCc1nc(Br)c2c(Br)nnc(O)n12	> 48 µM
CCCc1ncn2c(SC)nncc12	> 48 µM
c1ncn2c(N3CCCCC3)nncc12	> 48 µM
C=CCn1ncc2c(Br)nc(Cc3ccccc3)n2c1=O	> 48 µM
CCCc1nc(Br)c2cnnc(O)n12	> 48 µM
Cc1ncn2c(O)nncc12	> 48 µM
CCCc1ncc2c(C)nnc(S)n12	> 48 µM
C=CCn1ncc2c(Br)nc(CCC)n2c1=O	> 48 µM
CCCC1NN=C(SC)n2c1cnc2C (configuration not stated)	> 48 µM

Species on record: Homo sapiens
Experiment: Inhibitory activity against histamine release from antigen-challenged, sensitized human basophils; Fluorescent compound, obscuring the histamine assay
Type: functional
Conditions: not given
Summary of the method: as §1

SMILES	IC50
Cc1nnc(O)n2c(C)nc(C)c12	Fluoroescent compound, obscuring the histamine assay

What follows are molecules tested on Cavia porcellus (assay: Compound was evaluated in the guinea pig anaphylaxis test for in vivo activity; Inactive, treated 12/19, control 16/20). Conditions: not given.
Type: functional, organism-based

SMILES	Activity
Cn1c(=O)c2[nH]cnc2n(C)c1=O	inactive

From ChEMBL document CHEMBL1122852, “Imidazo[1,5-d][1,2,4]triazines as potential antiasthma agents” (J Med Chem, 1985)
